In ChEMBL document CHEMBL5303300, “EUbOPEN Chemogenomics Library - Multiplex” (2023):
“And” between values parts separate entries of the source, which are not always exact repeats. Equal values may be shown once.

Key:
Fibroblast = experiment: Multiplex assay against human fibroblast; format: toxicity, cell-based; details: number of replicates 2
In short: (§1)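 Values for tubulin, mitochondrial-mass and membrane-permeability phenotypes are per cents of cells with healthy nuclei. These cells were identified by CellPathfinder machine-learning gating of live cells that had been stained at seeding with Hoechst33342, BioTracker Green Microtubule Cytoskeleton Dye, MitoTracker Red and Annexin V Alexa Fluor 680 and imaged on a CQ1 microscope at 37°C and 5% CO2 after compound addition. The gating first set Hoechst high-intensity objects apart from normal cells, then split normal cells into healthy, pyknosed or fragmented nuclei, and pyknosed cells into mitotic or apoptotic.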

HEK-293T = experiment: Multiplex assay against HEK293T; format: toxicity, cell-based; details: human, number of replicates 2; in short: as §1
[1] = 12 h, 1 µM, compound concentration 1 uM
[2] = 12 h, 10 µM, compound concentration 10 uM
[3] = 24 h, 1 µM, compound concentration 1 uM
[4] = 24 h, 10 µM, compound concentration 10 uM
[5] = 48 h, 1 µM, compound concentration 1 uM
[6] = 48 h, 10 µM, compound concentration 10 uM

In the case of `CN(C)C/C=C/C(=O)Nc1cccc(S(=O)(=O)N2CCC(NC(=O)c3n[nH]cc3NC(=O)c3c(Cl)cc(Cl)cc3Cl)CC2)c1`, the “Population Apoptotic (%)” value (Fibroblast; [1]) is reported as 51% and 32%, the “Population Fragmented Nuclei (%)” value (Fibroblast; [1]) is reported as 12% and 7% and the “Population Healthy Nuclei (%)” value (Fibroblast; [1]) is reported as 59% and 65%. For the same molecule, the “Population Hoechst High Intensity Objects (%)” value (Fibroblast; [1]) was 0% and 1%, the “Population Membrane Permeable-Phenotype (%)” value (Fibroblast; [1]) was 11% and 14% and the “Population Mitochondria Different-Phenotype (%)” value (Fibroblast; [1]) was 1% and 5%. The “Population Mitotic Cells (%)” value (Fibroblast; [1]) was 48% and 67%, the “Population Normal (%)” value (Fibroblast; [1]) was 100% and 98% and the “Population Pyknosed Nuclei (%)” value (Fibroblast; [1]) was 28% and 26%. For the same molecule, the “Population Tubulin-Different-Phenotype (%)” value (Fibroblast; [1]) was 45% and 40%, the “Total Cell Count” value (Fibroblast; [1]) was 158 and 185 and the “Population Apoptotic (%)” value (Fibroblast; [2]) was 47% and 44%. For the same molecule, the “Population Fragmented Nuclei (%)” value (Fibroblast; [2]) was 28% and 26%, the “Population Healthy Nuclei (%)” value (Fibroblast; [2]) was 36% and 40% and the “Population Hoechst High Intensity Objects (%)” value (Fibroblast; [2]) was 0%. The “Population Membrane Permeable-Phenotype (%)” value (Fibroblast; [2]) was 18% and 10%, the “Population Mitochondria Different-Phenotype (%)” value (Fibroblast; [2]) was 4% and 5% and the “Population Mitotic Cells (%)” value (Fibroblast; [2]) was 52% and 55%. The “Population Normal (%)” value (Fibroblast; [2]) was 100%, the “Population Pyknosed Nuclei (%)” value (Fibroblast; [2]) was 34% and 32% and the “Population Tubulin-Different-Phenotype (%)” value (Fibroblast; [2]) was 82% and 72%. The “Total Cell Count” value (Fibroblast; [2]) was 243 and 248, the “Population Apoptotic (%)” value (Fibroblast; [3]) was 74% and 57% and the “Population Fragmented Nuclei (%)” value (Fibroblast; [3]) was 12% and 11%. For the same molecule, the “Population Healthy Nuclei (%)” value (Fibroblast; [3]) was 62% and 63%, the “Population Hoechst High Intensity Objects (%)” value (Fibroblast; [3]) was 0% and the “Population Membrane Permeable-Phenotype (%)” value (Fibroblast; [3]) was 12% and 17%. The “Population Mitochondria Different-Phenotype (%)” value (Fibroblast; [3]) was 6% and 3%, the “Population Mitotic Cells (%)” value (Fibroblast; [3]) was 25% and 42% and the “Population Normal (%)” value (Fibroblast; [3]) was 100%. For the same molecule, the “Population Pyknosed Nuclei (%)” value (Fibroblast; [3]) was 25%, the “Population Tubulin-Different-Phenotype (%)” value (Fibroblast; [3]) was 52% and 41% and the “Total Cell Count” value (Fibroblast; [3]) was 140 and 177. For the same molecule, the “Population Apoptotic (%)” value (Fibroblast; [4]) was 73% and 77%, the “Population Fragmented Nuclei (%)” value (Fibroblast; [4]) was 19% and 21% and the “Population Healthy Nuclei (%)” value (Fibroblast; [4]) was 15% and 20%. The “Population Hoechst High Intensity Objects (%)” value (Fibroblast; [4]) was 0%, the “Population Membrane Permeable-Phenotype (%)” value (Fibroblast; [4]) was 25% and 12% and the “Population Mitochondria Different-Phenotype (%)” value (Fibroblast; [4]) was 25% and 21%. For the same molecule, the “Population Mitotic Cells (%)” value (Fibroblast; [4]) was 26% and 22%, the “Population Normal (%)” value (Fibroblast; [4]) was 99% and 100% and the “Population Pyknosed Nuclei (%)” value (Fibroblast; [4]) was 65% and 57%. For the same molecule, the “Population Tubulin-Different-Phenotype (%)” value (Fibroblast; [4]) was 80% and 74%, the “Total Cell Count” value (Fibroblast; [4]) was 227 and 226 and the “Population Apoptotic (%)” value (Fibroblast; [5]) was 70% and 64%. The “Population Fragmented Nuclei (%)” value (Fibroblast; [5]) was 14% and 12%, the “Population Healthy Nuclei (%)” value (Fibroblast; [5]) was 44% and 50% and the “Population Hoechst High Intensity Objects (%)” value (Fibroblast; [5]) was 0%. For the same molecule, the “Population Membrane Permeable-Phenotype (%)” value (Fibroblast; [5]) was 18%, the “Population Mitotic Cells (%)” value (Fibroblast; [5]) was 29% and 35% and the “Population Normal (%)” value (Fibroblast; [5]) was 100%. The “Population Pyknosed Nuclei (%)” value (Fibroblast; [5]) was 40% and 37%, the “Population Tubulin-Different-Phenotype (%)” value (Fibroblast; [5]) was 39% and 51% and the “Total Cell Count” value (Fibroblast; [5]) was 166 and 150. For the same molecule, the “Population Apoptotic (%)” value (Fibroblast; [6]) was 91% and 94%, the “Population Fragmented Nuclei (%)” value (Fibroblast; [6]) was 16% and 12% and the “Population Healthy Nuclei (%)” value (Fibroblast; [6]) was 5% and 6%. For the same molecule, the “Population Hoechst High Intensity Objects (%)” value (Fibroblast; [6]) was 1% and 0%, the “Population Membrane Permeable-Phenotype (%)” value (Fibroblast; [6]) was 80% and 66% and the “Population Mitochondria Different-Phenotype (%)” value (Fibroblast; [6]) was 10% and 0%. For the same molecule, the “Population Mitotic Cells (%)” value (Fibroblast; [6]) was 8% and 5%, the “Population Normal (%)” value (Fibroblast; [6]) was 98% and 99% and the “Population Pyknosed Nuclei (%)” value (Fibroblast; [6]) was 77% and 80%. For the same molecule, the “Population Tubulin-Different-Phenotype (%)” value (Fibroblast; [6]) was 70% and 66%, the “Total Cell Count” value (Fibroblast; [6]) was 191 and 189 and the “Population Apoptotic (%)” value (HEK-293T; [1]) was 38% and 72%. For the same molecule, the “Population Fragmented Nuclei (%)” value (HEK-293T; [1]) was 3% and 4%, the “Population Healthy Nuclei (%)” value (HEK-293T; [1]) was 89% and 87% and the “Population Hoechst High Intensity Objects (%)” value (HEK-293T; [1]) was 10%. For the same molecule, the “Population Membrane Permeable-Phenotype (%)” value (HEK-293T; [1]) was 2% and 1%, the “Population Mitochondria Different-Phenotype (%)” value (HEK-293T; [1]) was 49% and 45% and the “Population Mitotic Cells (%)” value (HEK-293T; [1]) was 61% and 28%. The “Population Normal (%)” value (HEK-293T; [1]) was 89%, the “Population Pyknosed Nuclei (%)” value (HEK-293T; [1]) was 6% and 7% and the “Population Tubulin-Different-Phenotype (%)” value (HEK-293T; [1]) was 86% and 90%. For the same molecule, the “Total Cell Count” value (HEK-293T; [1]) was 376 and 356, the “Population Apoptotic (%)” value (HEK-293T; [2]) was 87% and 90% and the “Population Fragmented Nuclei (%)” value (HEK-293T; [2]) was 2% and 4%. The “Population Healthy Nuclei (%)” value (HEK-293T; [2]) was 84% and 79%, the “Population Hoechst High Intensity Objects (%)” value (HEK-293T; [2]) was 16% and 14% and the “Population Membrane Permeable-Phenotype (%)” value (HEK-293T; [2]) was 5% and 1%. The “Population Mitochondria Different-Phenotype (%)” value (HEK-293T; [2]) was 87% and 88%, the “Population Mitotic Cells (%)” value (HEK-293T; [2]) was 12% and 9% and the “Population Normal (%)” value (HEK-293T; [2]) was 83% and 85%. The “Population Pyknosed Nuclei (%)” value (HEK-293T; [2]) was 13% and 16%, the “Population Tubulin-Different-Phenotype (%)” value (HEK-293T; [2]) was 96% and 97% and the “Total Cell Count” value (HEK-293T; [2]) was 417 and 374. For the same molecule, the “Population Apoptotic (%)” value (HEK-293T; [3]) was 80%, the “Population Fragmented Nuclei (%)” value (HEK-293T; [3]) was 2% and 3% and the “Population Healthy Nuclei (%)” value (HEK-293T; [3]) was 90% and 85%. The “Population Hoechst High Intensity Objects (%)” value (HEK-293T; [3]) was 13% and 11% and the “Population Membrane Permeable-Phenotype (%)” value (HEK-293T; [3]) was 1% and 0%.
